STAT1 inh – reduces IFN-gamma driven STAT1 reporter signal; NIH 3T3 STAT1-luciferase reporter, luminescence; inhibition, % at 5.5 µM; 200,000 tested, 0.35% active;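 active = inhibition above a set limit, the mean inhibition across all tested compounds plus 3 SD, cut at about 34% in these data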;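 note: 0% = IFN-gamma with DMSO and 100% = IFN-gamma with 300 µM nifuroxazide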
STAT1 activator – activators of IFN-gamma induced STAT1 signaling; activation (% of control), % at 5.5 µM; NIH 3T3 STAT1-luciferase reporter, luminescence; 100% = IFN-gamma alone, no compound; AID 932; 200,000 tested, 2.6% active;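 active = activation above the screen-wide mean activation plus 3 SD, cut at about 130% in these data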;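 note: raw ratio to IFN-gamma control signal so 100% means no change and 0% no light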
STAT3 activator – activators of IL-6 induced STAT3 signaling. U3A cells, IL-6 STAT3-luciferase reporter, luminescence; 100% = signal with IL-6 EC80 alone. activation (% of control), % at 5.6 µM. 190,000 tested, 0.91% active;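 active = activation above the screen-wide mean of compound activation plus 3 SD, cut at about 130% in these data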;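 note: 0% = background luminescence of wells with medium and substrate only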
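Test system: STAT3-luciferase reporter U3A cells; Detection: reporter luminescence signal; Times: 1 h compound pre-exposure, 6 h IL-6 stimulation, 37 °C; Benchmarks: IL-6-only high control; Also added: IL-6 stimulus at 33 ng/mL final.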
APP 5'UTR act – activates APP 5'UTR luciferase reporter; SH-SY5Y APP 5'UTR luciferase reporter, luminescence; zero percent = DMSO vehicle wells; activation, % at 2 µM; 190,000 tested, 1% active;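 active = activation above a set limit, based on mean plus 3 SD of controls, cut at about 140% in these data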
NF-kB neuron act – compounds increasing NF-kB expression in human neuronal cells; 190,000 tested, 1.6% active; fold change at 12.5 µM; AID 1239; NF-kB reporter expression; stronger effect = higher value; in the data active = fold change above about 3.3
Pf gamet viab – inhibitors of late stage P. falciparum gametocyte viability; inhibition, % at 10.9 µM; P. falciparum stage V gametocytes, ATP luminescence, 24 h; 150,000 tested, 0.065% active;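 active = inhibition above the mean plus 3 SD of compounds within the control limits, set per campaign, cut at about 38% in these data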;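 note: 0% = DMSO wells and 100% = medium only without gametocytes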
Numbers without * were called inactive; . = not tested or not shown. This is a sample that favours compounds with a hit; in the whole collection about 3.9% have one here.

SMILES | STAT1 inh | STAT1 activator | STAT3 activator | APP 5'UTR act | NF-kB neuron act | Pf gamet viab
O=C(Nc1ccc2c(c1)OCCO2)c1ccco1 | -30.7 | 128.1 | 75.4 | 92.7 | 2.18 | 15.8
CC(=O)c1c(C)[nH]c(C(=O)Nc2cccnc2)c1C | -19.6 | 117.6 | 100.5 | 8.9 | 1.44 | 15.0
Cc1c(-c2ccc(Cl)cc2)oc(=O)c2c(N)n(-c3ccccc3)nc12 | -13.7 | 112.6 | 91.2 | -7.5 | 1.12 | 3.4
CN(C)c1cccc(C(=O)Nc2cc(C(F)(F)F)ccc2-n2cnc3ccccc32)c1 | 4.1 | 96.3 | 102.8 | 14.8 | 1.19 | 1.3
O=c1c2cc(N3CCOCC3)ccc2[nH]c(=S)n1CCc1ccccc1 | -35.7 | 131.6* | 81.8 | 14.5 | 1.76 | 8.9
COc1ccc(-c2nn3c(-c4ccccc4)nnc3s2)cc1 | -7.7 | 107.0 | 104.5 | 8.3 | 1.05 | 19.6
COc1ccc(NC(=O)N2CCc3ccccc32)cc1 | -17.8 | 124.5 | 64.5 | 176.3* | 10.5* | 22.4
COc1ccc(/C=N/Nc2nnc(-c3ncc[nH]3)c3ccccc23)cc1 | -46.6 | 142.5* | 74.4 | 65.1 | 0.94 | .
COc1ccc(C(=O)Nc2ccc(Nc3ccccc3)cc2)cc1OC | . | . | . | . | . | -19.2
Fc1cccc(-c2cc3nc4c(c(NCc5ccco5)n3n2)CCCC4)c1 | -47.5 | 142.8* | 92.5 | 165.8* | 4.6* | .
O=[N+]([O-])c1ccc(-c2cn(-c3ccccc3)c(=S)[nH]2)cc1 | -34.0 | 130.9* | 105.9 | 39.9 | 1.09 | 15.2
O=C(O)c1cc(N/N=C/c2ccc3c(c2)OCCO3)ccc1Cl | 47.7* | 57.5 | 120.1 | 81.9 | 5.52* | 17.2
Cc1cc(/C=N/O)c(C)n1-c1ccc(Br)cc1 | -6.6 | 105.9 | 99.4 | 0.4 | 0.79 | -1.5
COc1ccc(NC(=O)c2cc(-c3ccco3)on2)cc1 | -55.0 | 149.3* | 103.8 | -4.9 | 1.27 | -5.3
CCOC(=O)C1=C(O)c2ccccc2C(=O)/C1=C\c1ccc(C)cc1 | 10.3 | 90.8 | 134.0* | 1.4 | 2.1 | .
Clc1ccccc1-c1nnc2sc(-c3ccc4c(c3)OCO4)nn12 | -2.0 | 101.8 | 106.1 | 22.1 | 1.25 | -9.1
CC(OC(=O)CCc1nc2ccccc2c(=O)[nH]1)C(=O)c1ccc(C(C)(C)C)cc1 (stereo not given) | -8.6 | 107.7 | 97.7 | 19.9 | 5.75* | -3.1
O=C1NC(c2ccccn2)Nc2sc3c(c21)CCC3 (stereo not given) | -19.0 | 117.4 | 96.7 | 37.1 | 5.04* | .
Cc1cccc(/C=C/c2nc3ccccc3c(=O)[nH]2)c1 | -21.3 | 120.6 | 68.0 | 92.4 | 6.3* | -9.6
COC(=O)CCCn1c(C)cc(C(=O)CCl)c1C | 14.3 | 86.5 | 92.9 | -15.5 | 3.63* | 13.8
O=C1C=C(Nc2ccccc2)C(=O)c2ccccc21 | -36.6 | 132.4* | 100.4 | 140.4* | 8.16* | .
COc1cc(N/N=C/c2ccc(N(C)C)cc2)ncn1 | 33.5 | 68.5 | 50.3 | 135.3* | 4.13* | -8.6
O=C(CCS(=O)(=O)c1ccccc1)Nc1cccc(-c2nc3ccccc3s2)c1 | -16.0 | 114.2 | 90.9 | 111.1 | 3.7* | -4.8
CCCCCC(=O)NC(=S)Nc1cccc(-c2nc3ncccc3o2)c1 | . | . | . | . | . | 0.1
O=C(c1ccccc1)N1CCc2ccccc21 | 5.6 | 94.8 | 95.3 | -5.8 | 1.04 | .
SMILES | STAT1 inh | STAT1 activator | STAT3 activator | APP 5'UTR act | NF-kB neuron act | Pf gamet viab
Clc1ccc(/C=N/Nc2nc(Cl)nc3ccccc23)cc1 | -36.2 | 133.0* | 92.7 | 28.3 | 1.64 | -27.3
CN1CCN(c2ncnc3c2cnn3-c2ccc(Cl)cc2)CC1 | 4.4 | 96.0 | 60.3 | 126.5 | 1.19 | .
Cc1cccc(C(=O)NC2CCN(S(=O)(=O)c3ccc(F)cc3)CC2)c1 | . | . | . | . | . | -14.1
O=C1CC(c2ccccc2)Sc2nc3ccccc3n21 (stereo not given) | -33.4 | 131.7* | 80.0 | 167.8* | 2.45 | 2.8
CN(C)C(=O)C1CCC(=O)N1Cc1cccs1 (stereo not given) | -1.5 | 99.7 | 102.4 | -14.2 | 1.17 | .
O=C(Nc1ccccc1)C1Cc2ccccc2CN1C(=O)c1ccco1 (stereo not given) | -32.6 | 130.1* | 140.7* | 116.9 | 0.97 | 1.1
O=C(O)c1ccc2c(=O)[nH]c(CCl)nc2c1 | 3.2 | 95.7 | 105.6 | 12.2 | 0.97 | -23.6
Cc1ccc(-n2nc(C)c(=O)c(-c3ccccc3)c2NC(=O)c2cccs2)cc1 | . | . | . | . | . | 21.8
COC(=O)c1nn(-c2ccc(-c3ccccc3)cc2)cc1O | 5.4 | 96.2 | 42.0 | 156.3* | 4.6* | .
Cc1ccc(N=CC2=C(O)CC(c3ccc(Cl)cc3)CC2=O)cc1 (stereo not given) | -5.0 | 104.4 | 93.8 | -5.2 | 1.12 | -8.7
CCCCNc1nc2cccnc2s1 | . | . | . | . | . | 13.2
COc1ccc(-c2c(C)nn3c(C)cc(C)nc23)cc1 | . | . | . | . | . | -6.4
CC(C)C(=O)Nc1ccc2oc(-c3cc(F)c(F)cc3Cl)nc2c1 | -17.0 | 116.8 | 92.3 | -2.2 | 2 | .
CCOC(=O)c1[nH]ncc1CN1CCN(Cc2ccccc2)C(CCO)C1 (stereo not given) | 11.5 | 88.1 | 101.5 | 4.9 | 1.37 | 19.6
Clc1ccc(-n2cc(COCc3ccccc3)nn2)cc1 | 3.7 | 96.7 | 68.2 | 170.0* | 4.1* | -39.4
CCc1nnc(NC(=O)c2cccc(NC(=O)C(C)C)c2)s1 | -25.0 | 122.9 | 107.3 | 22.5 | 2.02 | .
COC(=O)c1ccccc1NC(=O)Nc1cc(C)ccn1 | 2.9 | 97.5 | 99.9 | 0.0 | 0.91 | 12.7
O=C(CSc1ccccn1)Nc1ccc2ccccc2c1 | -33.5 | 132.1* | 95.3 | 137.1* | 3 | .
CCOC(=O)c1c(C)[nH]c(C(=O)NNC(=O)c2ccccc2)c1C | -50.9 | 145.8* | 110.1 | 164.4* | 3.42* | .
O/N=C/c1ccn(-c2ccc(Br)cc2)c1 | -34.0 | 131.0* | 101.5 | 57.1 | 1.97 | -8.7
CO/C(N)=C(\C#N)N=Cc1ccccc1Cl | -31.6 | 128.1 | 97.9 | -5.5 | 1.56 | .
Cc1cccc(N2NC(=O)/C(=C/c3ccc(-c4ccc(Cl)c(C(=O)O)c4)o3)C2=O)c1 | 10.1 | 89.7 | 95.1 | 9.4 | 3.94* | -10.5
Cc1ccc(S[C@@H](CCN2CC[C@H](C(C)(C)C)CCC2=O)c2ccccc2)cc1 | . | . | . | . | . | -1.9
Cc1nn(CCOc2ccccc2)c(=O)n1-c1c(F)cccc1F | -44.5 | 140.1* | 110.6 | 61.9 | 2.35 | -5.1
O=C(NCC1CCCN(Cc2ccc3nonc3c2)C1)c1ccc(F)cc1 (stereo not given) | -2.8 | 101.3 | 110.3 | -14.2 | 0.92 | 0.1
SMILES | STAT1 inh | STAT1 activator | STAT3 activator | APP 5'UTR act | NF-kB neuron act | Pf gamet viab
Clc1ccc(-c2nn3c(-c4ccccc4)nnc3s2)cc1 | -8.0 | 108.0 | 94.4 | 11.4 | 0.97 | 1.9
O=C1C(C=Nc2ccc(F)cc2)=C(O)c2ccccc21 | -51.0 | 148.6* | 58.8 | 148.0* | 7.14* | -19.9
S=C(NCCc1ccccc1)Nc1cnc2ccccc2c1 | -29.1 | 124.8 | 96.4 | -1.5 | 1.81 | 7.6
Clc1ccc(-c2csc(N3CCC(c4ccccc4)C3)n2)cc1 (stereo not given) | -34.8 | 131.8* | 100.7 | 10.3 | 2.36 | .
CCCC(=O)Nc1ccc2oc(-c3cncc(Br)c3)nc2c1 | -44.5 | 139.1* | 92.1 | 127.8 | 3.4* | 22.9
Cc1ccccc1NC(=O)c1c2c(nc3ccccc13)CCC2 | -4.0 | 103.8 | 105.2 | -12.2 | 2 | -6.7
COC(=O)c1scc(C)c1NS(=O)(=O)c1ccc(NC(C)=O)cc1 | . | . | . | . | . | -8.9
Cc1ccc(-c2nc(-c3ccccn3)no2)cc1 | 90.3* | 17.2 | 9.5 | -39.2 | 0.3 | 25.3
COc1ccccc1N1CCN(CCC(=O)Nc2ccc(F)cc2)CC1 | . | . | . | . | . | -7.5
O=C1CCC2S/C(=C/Nc3ccc(C(F)(F)F)cc3)C(=O)N12 (stereo not given) | 66.5* | 37.6 | 34.8 | -71.9 | 0.28 | -30.3

Screening data from PubChem BioAssay.
